Drawing on ChEMBL document CHEMBL1151705, “Novel azalides derived from 16-membered macrolides. Part II: Isolation of the linear 9-formylcarboxylic acid and its sequential macrocyclization with an amino alcohol or an azidoamine” (2008), this text covers MIC for three compounds.

≈ marks a conversion by molar mass, not a printed value.

Experiment [1] concerns Streptococcus pneumoniae. Nature of the experiment: Antimicrobial activity against drug-susceptible Streptococcus pneumoniae 2 after 20 hrs by agar dilution method. It counts as functional. In short, it runs like this: (§1)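 Streptococci, H. influenzae and M. catarrhalis were precultured on blood agar plates. Suspensions of about 10⁶ CFU/ml were inoculated onto sensitivity disk agar supplemented with 5% horse blood and incubated at 37 °C for 20 h. MIC was read as the lowest drug concentration with no visible growth.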
A general note: Agar dilution tests growth on a series of plates holding different concentrations.

Experiment [2] concerns Streptococcus pneumoniae. Nature of the experiment: Antimicrobial activity against Streptococcus pneumoniae 4 constitutively expressing ermB after 20 hrs by agar dilution method. To be noted: Streptococcus pneumoniae, 20 h; read-out: MIC. It counts as functional. In short, it runs like this:
as §1

The test system of experiment [3] is Streptococcus pyogenes. Briefly: Antimicrobial activity against drug-susceptible Streptococcus pyogenes 1 after 20 hrs by agar dilution method. It counts as functional. In short, it runs like this: as §1
For experiment [4], the system named is Haemophilus influenzae. Briefly: Antimicrobial activity against drug-susceptible Haemophilus influenzae 4 after 20 hrs by agar dilution method. It counts as functional. The essentials:
as §1

For experiment [5], the system named is Moraxella catarrhalis. Nature of the experiment: Antimicrobial activity against drug-susceptible Moraxella catarrhalis 1 after 20 hrs by agar dilution method. It counts as functional. In short, it runs like this:
as §1

In experiment [6] the test system is Streptococcus pyogenes. Briefly: Antimicrobial activity against Streptococcus pyogenes 2 constitutively expressing ermB after 20 hrs by agar dilution method. It counts as functional. In short, it runs like this: as §1
Experiment [7] deals with Moraxella catarrhalis. Nature of the experiment: Antimicrobial activity against drug-susceptible Moraxella catarrhalis 2 after 20 hrs by agar dilution method. It counts as functional. In short, it runs like this:
as §1

For experiment [8], the system named is Staphylococcus aureus. Nature of the experiment: Antimicrobial activity against Staphylococcus aureus 6 expressing inducible ermC after 20 hrs by agar dilution method.
Experiment [9] has as its system Haemophilus influenzae. Briefly: Antimicrobial activity against drug-susceptible Haemophilus influenzae 2 after 20 hrs by agar dilution method. It counts as functional. The essentials: as §1
Experiment [10] deals with Staphylococcus aureus. Nature of the experiment: Antimicrobial activity against Staphylococcus aureus 5 expressing inducible ermB after 20 hrs by agar dilution method. It counts as functional. In short, it runs like this:
(§2)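 Agar dilution MIC. S. aureus seed culture was grown in sensitivity test broth. Cell suspension (about 10⁶ CFU/ml) was inoculated onto sensitivity disk agar with 5% horse blood and incubated at 37 °C for 20 h. MIC was the lowest drug concentration that prevented visible growth.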

The subject of experiment [11] is Streptococcus pneumoniae. Nature of the experiment: Antimicrobial activity against Streptococcus pneumoniae 6 constitutively expressing ermB after 20 hrs by agar dilution method. It counts as functional. The settings on record: Streptococcus pneumoniae, 20 h; read-out: MIC. The essentials:
as §1

The subject of experiment [12] is Streptococcus pneumoniae. Briefly: Antimicrobial activity against drug-susceptible Streptococcus pneumoniae DP1 Type1 after 20 hrs by agar dilution method. It counts as functional. In short, it runs like this:
as §1

Experiment [13] concerns Streptococcus pneumoniae. Nature of the experiment: Antimicrobial activity against Streptococcus pneumoniae 5 constitutively expressing ermB/mefA after 20 hrs by agar dilution method. It counts as functional. To be noted: Streptococcus pneumoniae, 20 h; read-out: MIC. In short, it runs like this:
as §1

Experiment [14] deals with Haemophilus influenzae. Briefly: Antimicrobial activity against drug-susceptible Haemophilus influenzae 3 after 20 hrs by agar dilution method. It counts as functional. In short, it runs like this: as §1
Experiment [15] deals with Haemophilus influenzae. Nature of the experiment: Antimicrobial activity against drug-susceptible Haemophilus influenzae 1 after 20 hrs by agar dilution method. It counts as functional. The essentials: as §1
The test system of experiment [16] is Streptococcus pneumoniae. Briefly: Antimicrobial activity against Streptococcus pneumoniae 8 expressing inducible ermB after 20 hrs by agar dilution method. It counts as functional. In short, it runs like this:
as §1

For experiment [17], the system named is Staphylococcus aureus. Briefly: Antimicrobial activity against Staphylococcus aureus 4 constitutively expressing ermA after 20 hrs by agar dilution method. It counts as functional. In short, it runs like this: as §2
The test system of experiment [18] is Streptococcus pyogenes. Briefly: Antimicrobial activity against Streptococcus pyogenes 3 expressing mefA after 20 hrs by agar dilution method. It counts as functional. The essentials:
as §1

In experiment [19] the test system is Staphylococcus aureus. Nature of the experiment: Antimicrobial activity against drug-susceptible Staphylococcus aureus 209P JC-1 after 20 hrs by agar dilution method. It counts as functional. The essentials: as §2
Experiment [20] relates to Streptococcus pneumoniae. Nature of the experiment: Antimicrobial activity against Streptococcus pneumoniae 7 expressing inducible ermB after 20 hrs by agar dilution method. It counts as functional. The essentials: as §1
In experiment [21] the test system is Streptococcus pneumoniae. Briefly: Antimicrobial activity against Streptococcus pneumoniae 10 expressing mefA after 20 hrs by agar dilution method. It counts as functional. The essentials:
as §1

In experiment [22] the test system is Streptococcus pneumoniae. Nature of the experiment: Antimicrobial activity against Streptococcus pneumoniae 9 expressing mefA after 20 hrs by agar dilution method. It counts as functional. The essentials:
as §1

Experiment [23] concerns Streptococcus pneumoniae. Briefly: Antimicrobial activity against drug-susceptible Streptococcus pneumoniae 3 after 20 hrs by agar dilution method. It counts as functional. The essentials: as §1
For experiment [24], the system named is Staphylococcus aureus. Briefly: Antimicrobial activity against drug-susceptible Staphylococcus aureus 3 after 20 hrs by agar dilution method. It counts as functional. In short, it runs like this: as §2
The test system of experiment [25] is Staphylococcus aureus. Briefly: Antimicrobial activity against drug-susceptible Staphylococcus aureus 2 after 20 hrs by agar dilution method. It counts as functional. The essentials: as §2
[26] abbreviates: Streptococcus pneumoniae, 20 h, read-out: MIC.
Setting [27] is: Streptococcus pyogenes, 20 h, read-out: MIC.
[28] abbreviates: Haemophilus influenzae, 20 h, read-out: MIC.

For the compound `CCOC(=O)[C@H]1[C@H](C)O[C@@H](O[C@H]2[C@H](N(C)C)[C@@H](O)[C@H](O[C@H]3[C@@H](CC=O)C[C@@H](C)[C@@H](O)CN(C)CCC(CCCc4ccnc5ccccc45)NC(=O)C[C@@H](OC(=O)CC)[C@@H]3OC)O[C@@H]2C)C[C@@]1(C)O` (stereo in doubt; form 1), the MIC in experiment [1] (setting [26]) is 0.13 µg/mL (≈ 0.134 µM); in experiment [2] it was more than 128 µg/mL; in experiment [3] (setting [27]), 0.25 µg/mL (≈ 0.257 µM); in experiment [4] (setting [28]), 8 µg/mL (≈ 8.22 µM); in [5], 2 µg/mL (≈ 2.06 µM); in [6], more than 128 µg/mL. The MIC in experiment [7] was 2 µg/mL (≈ 2.06 µM); in experiment [8] it was 1 µg/mL (≈ 1.03 µM); in [9] (setting [28]) it was 2 µg/mL (≈ 2.06 µM); in experiment [10], 1 µg/mL (≈ 1.03 µM); in experiment [11], more than 128 µg/mL; in [12] it was 0.06 µg/mL (≈ 0.0617 µM). The MIC was more than 128 µg/mL in experiment [13]; 8 µg/mL (≈ 8.22 µM) in experiment [14] (setting [28]); 32 µg/mL (≈ 32.9 µM) in experiment [15] (setting [28]); 32 µg/mL (≈ 32.9 µM) in experiment [16] (setting [26]); more than 128 µg/mL in experiment [17]; 2 µg/mL (≈ 2.06 µM) in experiment [18] (setting [27]). Further, the MIC in experiment [19] worked out at 1 µg/mL (≈ 1.03 µM); in [20] (setting [26]), 32 µg/mL (≈ 32.9 µM); in experiment [21] (setting [26]), 0.13 µg/mL (≈ 0.134 µM); in experiment [22] (setting [26]), 0.13 µg/mL (≈ 0.134 µM); in [23] (setting [26]) it was 0.13 µg/mL (≈ 0.134 µM); in experiment [24], 0.5 µg/mL (≈ 0.514 µM). Moreover, in [25], the MIC came to 1 µg/mL (≈ 1.03 µM).

For `CCOC(=O)[C@H]1[C@H](C)O[C@@H](O[C@H]2[C@H](N(C)C)[C@@H](O)[C@H](O[C@H]3[C@@H](CC=O)C[C@@H](C)[C@@H](O)CN(C)CCC(C/C=C/c4ccnc5ccccc45)NC(=O)C[C@@H](OC(=O)CC)[C@@H]3OC)O[C@@H]2C)C[C@@]1(C)O` (single isomer, unassigned), the MIC is 0.13 µg/mL (≈ 0.134 µM) in experiment [1] (setting [26]); more than 128 µg/mL in experiment [2]; 0.5 µg/mL (≈ 0.515 µM) in [3] (setting [27]); 32 µg/mL (≈ 32.9 µM) in experiment [4] (setting [28]); 2 µg/mL (≈ 2.06 µM) in [5]; more than 128 µg/mL in [6]. The MIC in [7] was 1 µg/mL (≈ 1.03 µM); in experiment [8], 1 µg/mL (≈ 1.03 µM); in experiment [9] (setting [28]), 2 µg/mL (≈ 2.06 µM); in [10] it was 0.5 µg/mL (≈ 0.515 µM); in experiment [11] it was more than 128 µg/mL; in [12] (setting [26]), 0.13 µg/mL (≈ 0.134 µM). The MIC in experiment [13] was more than 128 µg/mL; in experiment [14] (setting [28]), 16 µg/mL (≈ 16.5 µM); in experiment [15] (setting [28]) it was 64 µg/mL (≈ 65.9 µM); in [16] (setting [26]), more than 128 µg/mL; in experiment [17], more than 128 µg/mL; in experiment [18] (setting [27]), 2 µg/mL (≈ 2.06 µM). Besides, the MIC is 1 µg/mL (≈ 1.03 µM) in experiment [19]; more than 128 µg/mL in [20] (setting [26]); 0.25 µg/mL (≈ 0.257 µM) in [21] (setting [26]); 0.25 µg/mL (≈ 0.257 µM) in experiment [22] (setting [26]); 0.25 µg/mL (≈ 0.257 µM) in experiment [23] (setting [26]); 0.5 µg/mL (≈ 0.515 µM) in experiment [24]. Further, the MIC in experiment [25] was 2 µg/mL (≈ 2.06 µM).

In the case of `CCOC(=O)[C@H]1[C@H](C)O[C@@H](O[C@H]2[C@H](N(C)C)[C@@H](O)[C@H](O[C@H]3[C@@H](CC=O)C[C@@H](C)[C@@H](O)CN(C)CCC(/C=C/Cc4ccnc5ccccc45)NC(=O)C[C@@H](OC(=O)CC)[C@@H]3OC)O[C@@H]2C)C[C@@]1(C)O` (stereo in doubt), the MIC in experiment [1] turned out to be 0.25 µg/mL (≈ 0.257 µM); in experiment [3], 0.5 µg/mL (≈ 0.515 µM); in [4], 16 µg/mL (≈ 16.5 µM); in [5], 4 µg/mL (≈ 4.12 µM); in [7], 4 µg/mL (≈ 4.12 µM); in experiment [8], 2 µg/mL (≈ 2.06 µM). Further, the MIC in experiment [9] turned out to be 1 µg/mL (≈ 1.03 µM); in experiment [10], 2 µg/mL (≈ 2.06 µM); in [12], 0.13 µg/mL (≈ 0.134 µM); in experiment [14] it was 8 µg/mL (≈ 8.24 µM); in experiment [15], 32 µg/mL (≈ 32.9 µM); in [16] it was 64 µg/mL (≈ 65.9 µM). The MIC in experiment [18] came to 2 µg/mL (≈ 2.06 µM); in experiment [19] it was 2 µg/mL (≈ 2.06 µM); in [20], 64 µg/mL (≈ 65.9 µM); in experiment [21], 0.25 µg/mL (≈ 0.257 µM); in [22], 0.25 µg/mL (≈ 0.257 µM); in experiment [23], 0.25 µg/mL (≈ 0.257 µM). Also, the results for the MIC in [24] and in experiment [25] were 1 µg/mL (≈ 1.03 µM) and 4 µg/mL (≈ 4.12 µM), respectively.
